Shown are actives, neighbours in structure and some others; about 1.9% of the full set was active somewhere.
Rev-erbA mod – modulators of human Rev-erb alpha DNA binding | P20393 | Rev-erbα–FITC-DNA binding, fluorescence polarization, 90 min | activity, % at 10 µM | 370,000 tested, 0.79% active | AID 1259318;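 active = activity above about 14%, limit read from the data; passing the limit was not always enough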;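 also: 0% = DMSO wells with 35 nM protein and 100% = DMSO wells with 750 nM protein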
PG9 Ab binder – binds the HIV-1 gp120 antibody PG9; TR-FRET gp120-PG9 antibody binding; inhibition, % at 6.7 µM; 360,000 tested, 0.43% active; AID 624416; in the data active = inhibition above about 8.5%
UCH37 DUB inh – inhibitors of human deubiquitinating enzyme UCH37; purified proteasome/UCH37, Ub-AMC cleavage fluorescence; AID 588478; 330,000 tested, 0.33% active; inhibition, % (test concentration not listed);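 active = mean inhibition over replicate wells above about 20%, limit read from the data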;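 also: 0% = compound-free wells with enzyme and 100% = wells lacking proteasome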
Target sequence (Q9Y5K5 whole entry, looked up): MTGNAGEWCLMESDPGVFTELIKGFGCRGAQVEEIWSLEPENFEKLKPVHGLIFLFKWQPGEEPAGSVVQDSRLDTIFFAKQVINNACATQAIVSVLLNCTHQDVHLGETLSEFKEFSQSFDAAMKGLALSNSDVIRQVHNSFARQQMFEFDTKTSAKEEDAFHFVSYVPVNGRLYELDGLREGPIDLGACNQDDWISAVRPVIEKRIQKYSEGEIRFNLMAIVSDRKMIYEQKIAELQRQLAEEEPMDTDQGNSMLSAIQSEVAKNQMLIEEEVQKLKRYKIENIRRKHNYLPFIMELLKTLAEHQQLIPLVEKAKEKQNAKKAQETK
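Schedule: 30 min plus 25 min, room temperature / Material: human UCH37 within purified proteasomes / Technique: AMC fluorescence intensity at 355/460 nm / Buffer or medium: pH 7.4 Tris-HCl (50 mM) with ovalbumin, ATP-MgCl2, DTT / Controls: wells without proteasome as full block, compound-free enzyme plus substrate as uninhibited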
Rce1 inhib – inhibitors of yeast Ras-converting enzyme; yeast membranes, quenched prenylated peptide cleavage fluorescence; calls only; Q03530; AID 2563; 290,000 tested, 0.27% active;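 active = fall in fluorescence gain of 50% or more versus controls, with final raw signal at or below 3038400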;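 also: plate controls were neutral control wells for no effect and wells lacking membranes for full effect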
Target sequence (Q03530 whole entry, looked up): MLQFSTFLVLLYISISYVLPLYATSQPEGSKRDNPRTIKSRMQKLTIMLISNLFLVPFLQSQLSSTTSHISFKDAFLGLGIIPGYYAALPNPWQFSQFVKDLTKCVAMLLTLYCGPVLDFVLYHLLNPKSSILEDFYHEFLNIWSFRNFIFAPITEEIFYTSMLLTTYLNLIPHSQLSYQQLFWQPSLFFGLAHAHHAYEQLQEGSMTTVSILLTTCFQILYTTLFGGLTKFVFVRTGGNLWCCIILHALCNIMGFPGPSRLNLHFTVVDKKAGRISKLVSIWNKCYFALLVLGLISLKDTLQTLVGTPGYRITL
Yeast superoxide – yeast age-related superoxide inhibition as caloric restriction mimetic; 330,000 tested, 0.18% active; superoxide response (% of plate mean), % at 10 µM; S. cerevisiae aged cells, superoxide DHE fluorescence; active compounds read low;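 active = superoxide response under a set limit, about three screen SD below normal, cut at about 65% in these data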;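 also: yeast aged for seven days with compound at 30 °C before DHE staining; 100% = average MFI of all compound-treated wells on the plate with controls excluded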
MIN6 prolif – inducers of beta-cell replication in MIN6 cells; MIN6 cells proliferation, ATPlite luminescence, 48 h; cells starved in 0.2% serum; 100% = growth in 10% serum; 330,000 tested, 0.29% active; proliferation, % at 10 µM;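 active = compounds whose signal lies at least 3.5 SD above the mean of all wells on their plate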;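 also: 0% = DMSO-treated cells in low-serum medium and 100% = 10% serum control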
Superoxide pick – yeast aging superoxide inhibition, cherry pick confirmation; shares compounds with Yeast superoxide; S. cerevisiae aging, superoxide DHE fluorescence; active compounds read low; superoxide response (% of plate), % at 10 µM; 850 tested, 1% active; AID 434994;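 active = superoxide signal below 65% of the plate average of sample wells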;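 also: cells aged with compound for 7 days at 30 degrees C before staining; 100% equals mean DHE fluorescence of all compound wells on the plate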
DHE fluor count – DHE fluorescence interference, counter-screen artifact | S. cerevisiae BY4741, flow cytometry; active compounds read low | shares compounds with Yeast superoxide | fluorescence response, % at 10 µM | 850 tested, under 10 active | AID 435000;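 active = fluorescence response below 15%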;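 also: percent of the mean fluorescence averaged over all compound wells on the plate; lower means stronger quenching of DHE signal or ROS scavenging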
* marks the source's active call; other numbers are inactive results; ! = not confirmed by another sample.

`COc1cc(NC(=O)CSc2ccc(-c3ccccn3)nn2)cc(OC)c1` gave Rev-erbA mod -2.9, PG9 Ab binder -1.3, UCH37 DUB inh 2.0, Rce1 inhib inactive, Yeast superoxide 101.1, MIN6 prolif -3.2, Superoxide pick 102.0 and DHE fluor count 123.8.
Screening CC(C)(C)c1ccc(/C=C/C(=O)c2ccc(NC3=NCCCS3)cc2)cc1 returned Rev-erbA mod -4.0, PG9 Ab binder -3.1, UCH37 DUB inh 3.3, Rce1 inhib inactive, Yeast superoxide 46.0*, MIN6 prolif -5.8, Superoxide pick 113.3 and DHE fluor count 121.6.
Screening COc1ccc(C(=O)Oc2cc(C=NNS(=O)(=O)c3ccc(C)cc3)ccc2OC)cc1 returned UCH37 DUB inh -0.6.
Screening COc1ccc(C2NN=C(c3ccc(C)cc3)S2)cc1 (centres undefined) returned Rev-erbA mod 2.5, PG9 Ab binder 1.4, Rce1 inhib inactive and Yeast superoxide 106.9.
CC(=NNC(=O)c1ccccc1)c1ccc(NC(=O)c2cccs2)cc1 was read as UCH37 DUB inh 0.6.
Screening CCNC(=O)N1c2ccc(OC)cc2C(C)=CC1(C)C returned Rev-erbA mod -3.6, PG9 Ab binder -1.9, UCH37 DUB inh -42.5, Yeast superoxide 61.1*, MIN6 prolif -1.4, Superoxide pick 110.4 and DHE fluor count 112.0.
CCc1n[nH]c(=S)n1N=C/C(C)=C\c1ccccc1 was read as UCH37 DUB inh 2.3.
CC(CC(=O)Nc1ccc(Cl)cc1Cl)=NNC(=O)C(=O)NCCO was read as UCH37 DUB inh 4.4.
Screening CCCOC(=O)CSc1nnc(-c2cc(OC)c(OC)c(OC)c2)o1 returned Rev-erbA mod -0.3, PG9 Ab binder -0.9, UCH37 DUB inh 2.8, Rce1 inhib inactive, Yeast superoxide 91.9, MIN6 prolif -4.7, Superoxide pick 97.5 and DHE fluor count 112.0.
O=C1c2ccc(-c3ccc(F)cc3OCc3ccccc3)cc2S(=O)(=O)c2cccc(C(=O)N3CCN(c4ncc(Cl)cc4Cl)CC3)c21 was read as Rev-erbA mod 1.3, PG9 Ab binder -0.1, UCH37 DUB inh 4.0, Yeast superoxide 104.0 and MIN6 prolif -0.2.
Screening CC(C)(C)n1nc(-c2ccc(Cl)cc2)c2c(N)ncnc21 returned Rev-erbA mod -6.4, PG9 Ab binder 0.8, UCH37 DUB inh -1.7, Rce1 inhib inactive, Yeast superoxide 49.6*, MIN6 prolif -4.2, Superoxide pick 55.8* and DHE fluor count 92.5.
`NC(=NOC(=O)CCCOc1ccccc1)c1cccc([N+](=O)[O-])c1` gave UCH37 DUB inh 1.0.
For O=C(NC1CCCCCCC1)c1cc([N+](=O)[O-])ccc1Cl the results were Rev-erbA mod -2.6, PG9 Ab binder 1.3, UCH37 DUB inh -0.5, Rce1 inhib inactive, Yeast superoxide 62.6*, MIN6 prolif -3.5, Superoxide pick 101.0 and DHE fluor count 91.9.
Screening Cc1c(C)c2c(OCC(=O)NCc3cccnc3)cc3c(c2oc1=O)CCC(C)(C)O3 returned Rev-erbA mod -7.5, PG9 Ab binder 0.9, UCH37 DUB inh -207.0, Rce1 inhib inactive, Yeast superoxide 105.2 and MIN6 prolif 2.4.
For c1cnc2c(c1)ccc1cccnc12 the results were Rev-erbA mod 0.5, PG9 Ab binder 0.5, UCH37 DUB inh 2.4, Rce1 inhib inactive, Yeast superoxide 63.7*!, MIN6 prolif -4.2, Superoxide pick 88.9 and DHE fluor count 105.1.
Screening CCCCNC(=S)NN=Cc1ccc(C)s1 returned UCH37 DUB inh 2.2.
For CCCn1c2ccccc2c2cc(C(=O)O)ccc21 the results were Rev-erbA mod -0.7, PG9 Ab binder -0.2, Rce1 inhib inactive, Yeast superoxide 114.3, MIN6 prolif -0.2, Superoxide pick 105.5 and DHE fluor count 96.0.
CN(NC1OC(=O)c2ccccc21)c1ccc(Cl)cc1[N+](=O)[O-] (centres undefined) was read as Rev-erbA mod 1.4, PG9 Ab binder -3.0, UCH37 DUB inh 10.4, Rce1 inhib inactive, Yeast superoxide 55.3*, MIN6 prolif -2.4, Superoxide pick 82.6 and DHE fluor count 111.4.
COc1ccc(N(CC(=O)NN=Cc2cc(OC)ccc2OC)S(=O)(=O)c2ccccc2)cc1 was read as UCH37 DUB inh -173.9.
CCCCCOC(=O)CSc1nnc(-c2cc(OC)c(OC)c(OC)c2)o1 was read as Rev-erbA mod -5.1, PG9 Ab binder -1.5, UCH37 DUB inh 0.6, Rce1 inhib inactive, Yeast superoxide 112.6, MIN6 prolif -4.2, Superoxide pick 124.1 and DHE fluor count 108.9.
For Nc1nonc1C(=NO)N1CCCC1 the results were UCH37 DUB inh 1.8.
CCOC(=O)C1CCN(C(=O)COc2ccc(C(=O)c3ccccc3)cc2)CC1 was read as Rev-erbA mod -3.1, PG9 Ab binder 2.4, UCH37 DUB inh 2.0, Yeast superoxide 63.5*, MIN6 prolif -2.2, Superoxide pick 93.7 and DHE fluor count 91.6.
Screening O=C(NN=C1C2CN3CCN(C2)CC1(c1ccccc1)C3)c1ccc(F)cc1 returned UCH37 DUB inh 3.0.
`Cc1cc(C)n(-c2nnc(NC34CC5CC(CC(C5)C3)C4)nn2)n1` gave Rev-erbA mod 0.5, PG9 Ab binder -1.2, Rce1 inhib inactive, Yeast superoxide 63.6*, MIN6 prolif 0.0, Superoxide pick 87.0 and DHE fluor count 97.7.
Screening C=CCC[C@H](Cc1ccc(F)cc1)C(=O)OC[C@@H](C)NC(=O)[C@H](CC=C)CC(=O)N(CCO)Cc1ccccc1 returned Rev-erbA mod 0.7, PG9 Ab binder -0.9, UCH37 DUB inh 1.8, Yeast superoxide 92.9 and MIN6 prolif -3.9.
CCN1CCN(c2ncnc3sc4c(c23)CCC(C)C4)CC1 (centres undefined) was read as Rev-erbA mod -5.0, PG9 Ab binder -0.3, UCH37 DUB inh -0.8, Rce1 inhib inactive, Yeast superoxide 50.5*, MIN6 prolif -0.6, Superoxide pick 98.6 and DHE fluor count 91.1.
For CC(=NNC(=O)c1ccc(Cl)c(Cl)c1)c1cccc(NC(=O)C(C)C)c1 the results were UCH37 DUB inh 3.2.
CSc1ncc(Cl)c(C(=O)Nc2ccccc2Cl)n1 was read as Rev-erbA mod 3.3, PG9 Ab binder -0.3, UCH37 DUB inh -7.8, Rce1 inhib inactive, Yeast superoxide 97.9, MIN6 prolif 2.1, Superoxide pick 101.2 and DHE fluor count 89.4.
